Calls of active or inactive are those of the source. No cut-off for these calls is given here.
Key:
Canis familiaris [1] = assay: Antiarrhythmic activity in anesthetized acute myocardial infarction dog model assessed as normal ECG complexes at 10 mg/kg, po administered 120 mins prior to infarction measured post-infarction; format: functional, Canis lupus familiaris, Heart
Procedure, shortened: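 Oral dosing 120 min before infarction in the same intracoronary tetrafluorohexachlorobutane arrhythmia model. Protection was read from ECG complexes after infarction, as the percentage that were normal.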

Canis familiaris [2] = assay: Antiarrhythmic activity in anesthetized acute myocardial infarction dog model assessed as normal ECG complexes at 0.25 mg/kg, iv administered 10 mins prior to infarction measured during 1-hr postinfarction period (reference value: 19%); format: functional, Canis lupus familiaris, Heart
Procedure, shortened: (§1)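 Sclerosing agent (tetrafluorohexachlorobutane) injected into the anterior descending coronary artery to produce a multifocal ventricular arrhythmia. Single iv dose 10 min before infarction. Segmented ECG tracings over the 1 h after infarction were scored as the percentage of complexes of sinus origin (normal). Saline controls were run alongside.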

Canis familiaris [3] = assay: Antiarrhythmic activity in anesthetized acute myocardial infarction dog model assessed as normal ECG complexes at 0.5 mg/kg, iv administered 10 mins prior to infarction measured during 1-hr postinfarction period (reference value: 19%); format: functional, Canis lupus familiaris, Heart; procedure, shortened: as §1
Canis familiaris [4] = assay: Antiarrhythmic activity in anesthetized acute myocardial infarction dog model assessed as normal ECG complexes at 1.25 mg/kg, iv administered 10 mins prior to infarction measured during 1-hr postinfarction period (reference value: 19%); format: functional, Canis lupus familiaris, Heart; procedure, shortened: as §1
Canis familiaris [5] = assay: Antiarrhythmic activity in anesthetized acute myocardial infarction dog model assessed as normal ECG complexes at 2.5 mg/kg, iv administered 10 mins prior to infarction measured during 1-hr postinfarction period (reference value: 19%); format: functional, Canis lupus familiaris, Heart; procedure, shortened: as §1
Canis familiaris [6] = assay: Antiarrhythmic activity in anesthetized acute myocardial infarction dog model assessed as normal ECG complexes at 0.06 mg/kg, iv administered 10 mins prior to infarction measured during 1-hr postinfarction period (reference value: 19%); format: functional, Canis lupus familiaris, Heart; procedure, shortened: as §1
Canis familiaris [7] = assay: Antiarrhythmic activity in iv dosed anesthetized acute myocardial infarction dog model assessed as protection against ventricular arrhythmia development administered 10 mins prior to infarction measured during 1-hr postinfarction period; format: functional, Canis lupus familiaris, Heart; procedure, shortened: as §1
Canis familiaris [8] = assay: Effect on cardiac conduction in anesthetized acute myocardial infarction dog model assessed as increase in QT duration at 5 mg/kg, iv administered 10 mins prior to infarction measured after 10 mins (reference value: 2 ms); format: functional, Canis lupus familiaris, Heart
Canis familiaris [9] = assay: Myocardial depressant activity in iv dosed anesthetized dog at higher doses; format: ADME, organism-based, Canis lupus familiaris, Myocardium; settings: in vivo
Canis familiaris [10] = assay: Hypotensive activity in iv dosed anesthetized dog at higher doses; format: ADME, organism-based, Canis lupus familiaris; settings: in vivo
Canis familiaris [11] = assay: Antiarrhythmic activity in anesthetized acute myocardial infarction dog model assessed as normal ECG complexes at 5 mg/kg, iv administered 10 mins prior to infarction measured during 1-hr postinfarction period (reference value: 19%); format: functional, Canis lupus familiaris, Heart; procedure, shortened: as §1
Canis familiaris [12] = assay: Reduction in heart rate in anesthetized acute myocardial infarction dog model at 2.5 mg/kg, iv administered 10 mins prior to infarction (reference value: 6 bpm); format: functional, Canis lupus familiaris
Canis familiaris [13] = assay: Effect on cardiac conduction in anesthetized acute myocardial infarction dog model assessed as increase in PR interval at 5 mg/kg, iv administered 10 mins prior to infarction measured after 10 mins (reference value: 0 ms); format: functional, Canis lupus familiaris, Heart
Canis familiaris [14] = assay: Reduction in heart rate in anesthetized acute myocardial infarction dog model at 5 mg/kg, iv administered 10 mins prior to infarction (reference value: 6 bpm); format: functional, Canis lupus familiaris
Canis familiaris [15] = assay: Effect on cardiac conduction in anesthetized acute myocardial infarction dog model assessed as increase in QT duration at 2.5 mg/kg, iv administered 10 mins prior to infarction measured after 10 mins (reference value: 2 ms); format: functional, Canis lupus familiaris, Heart
Canis familiaris [16] = assay: Effect on cardiac conduction in anesthetized acute myocardial infarction dog model assessed as increase in PR interval at 2.5 mg/kg, iv administered 10 mins prior to infarction measured after 10 mins (reference value: 0 ms); format: functional, Canis lupus familiaris, Heart
Canis familiaris [17] = assay: Antiarrhythmic activity in anesthetized acute myocardial infarction dog model assessed as normal ECG complexes at 0.07 mg/kg, iv administered 10 mins prior to infarction measured during 1-hr postinfarction period (reference value: 19%); format: functional, Canis lupus familiaris, Heart; procedure, shortened: as §1
Canis familiaris [18] = assay: Effect on cardiac conduction in anesthetized acute myocardial infarction dog model assessed as increase in QT duration at 0.06 mg/kg/min, iv administered as continuous infusion for 60 mins measured after 10 mins (reference value: 2 ms); format: functional, Canis lupus familiaris, Heart
Canis familiaris [19] = assay: Effect on cardiac conduction in anesthetized acute myocardial infarction dog model assessed as increase in QT duration at 0.0125 mg/kg/min, iv administered as continuous infusion for 60 mins measured after 10 mins (reference value: 2 ms); format: functional, Canis lupus familiaris, Heart
Canis familiaris [20] = assay: Effect on cardiac conduction in anesthetized acute myocardial infarction dog model assessed as increase in PR interval at 0.03 mg/kg/min, iv administered as continuous infusion for 60 mins measured after 10 mins (reference value: 0 ms); format: functional, Canis lupus familiaris, Heart
Canis familiaris [21] = assay: Effect on cardiac conduction in anesthetized acute myocardial infarction dog model assessed as increase in QT duration at 0.03 mg/kg/min, iv administered as continuous infusion for 60 mins measured after 10 mins (reference value: 2 ms); format: functional, Canis lupus familiaris, Heart
Canis familiaris [22] = assay: Effect on cardiac conduction in anesthetized acute myocardial infarction dog model assessed as increase in PR interval at 0.06 mg/kg/min, iv administered as continuous infusion for 60 mins measured after 10 mins (reference value: 0 ms); format: functional, Canis lupus familiaris, Heart
Canis familiaris [23] = assay: Effect on cardiac conduction in anesthetized acute myocardial infarction dog model assessed as increase in PR interval at 0.025 mg/kg/min, iv administered as continuous infusion for 60 mins measured after 10 mins (reference value: 0 ms); format: functional, Canis lupus familiaris, Heart
Canis familiaris [24] = assay: Effect on cardiac conduction in anesthetized acute myocardial infarction dog model assessed as increase in PR interval at 0.0125 mg/kg/min, iv administered as continuous infusion for 60 mins measured after 10 mins (reference value: 0 ms); format: functional, Canis lupus familiaris, Heart
Canis familiaris [25] = assay: Effect on cardiac conduction in anesthetized acute myocardial infarction dog model assessed as increase in QT duration at 0.025 mg/kg/min, iv administered as continuous infusion for 60 mins measured after 10 mins (reference value: 2 ms); format: functional, Canis lupus familiaris, Heart
Canis familiaris [26] = assay: Antiarrhythmic activity in anesthetized acute myocardial infarction dog model assessed as normal ECG complexes at 10 mg/kg, iv administered 10 mins prior to infarction measured during 1-hr postinfarction period (reference value: 19%); format: functional, Canis lupus familiaris, Heart; procedure, shortened: as §1
[27] = Canis lupus familiaris, Heart, iv, read-out: ED75

| Compound | Activity (Canis familiaris [2]) | Activity (Canis familiaris [3]) | Activity (Canis familiaris [4]) | Activity (Canis familiaris [5]) | ED75 (Canis familiaris [7]; [27]) | further results |
| --- | --- | --- | --- | --- | --- | --- |
| CNC(C)(C)c1ccc(C(F)(F)C(F)(F)c2ccccc2)cc1.Cl | 68% | 65% | 86% | 99% | 0.5 mg/kg | Activity (Canis familiaris [1]): >=80%; Activity (Canis familiaris [6]): 27% |
| NCc1cc(F)ccc1C(F)(F)C(F)(F)c1ccccc1 | – | 48% | – | – | 0.5 mg/kg | – |
| O=C1NC(=O)C(c2ccccc2)(c2ccccc2)N1 [PHENYTOIN] | – | – | – | 17% | – | Time (Canis familiaris [8]): 3 ms; Activity (Canis familiaris [9]): Toxic; Activity (Canis familiaris [10]): Toxic; Activity (Canis familiaris [11]): 40%; Activity (Canis familiaris [12]): 11 bpm; Time (Canis familiaris [13]): 8 ms; Activity (Canis familiaris [14]): 13 bpm; Time (Canis familiaris [15]): 5 ms; Time (Canis familiaris [16]): 10 ms |
| CC(C)(N)c1cccc(C(F)(F)C(F)(F)c2ccccc2)c1.Cl | – | – | 45% | 80% | 2.7 mg/kg | – |
| Br.CNCc1cccc(C(F)(F)C(F)(F)c2ccccc2)c1CNC | 30% | 61% | 65% | 92% | 1.3 mg/kg | – |
| CC(O)C(=O)O.NCc1ccccc1C(F)(F)C(F)(F)c1ccccc1CN | – | 38% | 59% | 71% | 2.5 mg/kg | – |
| CN(C)C(C)(C)c1ccc(C(F)(F)C(F)(F)c2ccccc2)cc1.Cl | – | – | 53% | 83% | 2.1 mg/kg | – |
| Cc1c(CN)cccc1C(F)(F)C(F)(F)c1ccccc1.Cl | – | – | – | 49% | – | – |
| Cl.NCc1ccccc1C(F)(F)C(F)(F)c1ccccc1 | 81% | 86% | 91% | 98% | 0.2 mg/kg | Activity (Canis familiaris [1]): >=80%; Activity (Canis familiaris [17]): 58% |
| Cl.NCc1ccc(C(F)(F)C(F)(F)c2ccccc2)cc1 | – | – | – | 37% | – | – |
| CN(C)Cc1ccccc1C(F)(F)C(F)(F)c1ccccc1.Cl | – | – | – | 61% | 4.8 mg/kg | Activity (Canis familiaris [11]): 75% |
| CNCc1ccccc1C(F)(F)C(F)(F)c1ccccc1.Cl | 38% | 73% | – | 93% | 0.84 mg/kg | – |
| CC(N)c1ccc(C(F)(F)C(F)(F)c2ccccc2)cc1.Cl (stereo not drawn) | – | – | 25% | 80% | 4 mg/kg | – |
| CCN(CC)CC(=O)Nc1c(C)cccc1C [LIDOCAINE] | – | – | – | – | – | Time (Canis familiaris [18]): 0 ms; Time (Canis familiaris [19]): 0 ms; Time (Canis familiaris [20]): 0 ms; Time (Canis familiaris [21]): 0 ms; Time (Canis familiaris [22]): 0 ms; Time (Canis familiaris [23]): 2 ms; Time (Canis familiaris [24]): 0 ms; Time (Canis familiaris [25]): 0 ms |
| CNC(C)c1ccccc1C(F)(F)C(F)(F)c1ccccc1.O=C(O)C(O)C(O)C(=O)O (single isomer, unassigned; (-)) | 44% | – | – | – | – | Activity (Canis familiaris [3]; 0.5 mg/kg): 84%; ED75 (Canis familiaris [7]): 0.48 mg/kg |
| Cl.FC(F)(c1ccccc1)C(F)(F)c1ccccc1CNCc1ccccc1 | 23% | 74% | – | – | 0.84 mg/kg | – |
| CNC(C)(C)c1ccc(C(F)(F)C(F)(F)c2ccc(C)cc2)cc1.Cl | – | – | – | 67% | – | – |
| CNC(C)c1ccccc1C(F)(F)C(F)(F)c1ccccc1.O=C(O)/C=C\C(=O)O (stereo not drawn) | 35% | 59% | 91% | 88% | 0.88 mg/kg | – |
| Br.FC(F)(c1ccccc1)C(F)(F)c1cccc(CNCc2ccccc2)c1CNCc1ccccc1 | – | 65% | 98% | 99% | 0.64 mg/kg | – |
| NCc1ccccc1C(F)(F)C(F)(F)c1ccc(F)cc1 | 20% | – | 52% | 74% | 3 mg/kg | – |
| Cl.Nc1ccccc1C(F)(F)C(F)(F)c1ccccc1 | – | – | – | 10% | – | ED75 (Canis familiaris [7]; Canis lupus familiaris, Heart): inactive; Activity (Canis familiaris [26]): 26% |
| CNC(C)c1ccccc1C(F)(F)C(F)(F)c1ccccc1.O=C(O)C(O)C(O)C(=O)O (single isomer, unassigned; (+)) | – | – | 72% | – | – | Activity (Canis familiaris [3]; 0.5 mg/kg): 26%; ED75 (Canis familiaris [7]): 2 mg/kg |
| Br.FC(F)(c1ccccc1)C(F)(F)c1cccc2c1CNC2 | – | – | – | 51% | 7 mg/kg | Activity (Canis familiaris [11]): 71% |
| Cc1ccc(C(F)(F)C(F)(F)c2ccc(C(C)(C)N)cc2)cc1.Cl | 52% | – | 75% | 88% | 1.4 mg/kg | Activity (Canis familiaris [6]): 15% |
| CC(N)c1ccccc1C(F)(F)C(F)(F)c1ccccc1.O=C(O)/C=C\C(=O)O (stereo not drawn) | – | 43% | 82% | 87% | 1.3 mg/kg | – |
| CC(C)(N)c1ccc(C(F)(F)C(F)(F)c2ccccc2)cc1.Cl | 50% | 75% | 89% | 98% | 0.6 mg/kg | Activity (Canis familiaris [1]): >=80%; Activity (Canis familiaris [6]): 35% |
| Cl.NCCc1ccccc1C(F)(F)C(F)(F)c1ccccc1 | – | 27% | – | 88% | 2 mg/kg | – |
| Cl.NCc1ccccc1C(F)(F)C(F)(F)C(F)(F)c1ccccc1 | 24% | – | 68% | 83% | 1.8 mg/kg | – |

Source: ChEMBL document CHEMBL3244101, “2-, 3-, and 4-(alpha, alpha, beta, beta-tetrafluorophenethyl)benzylamines. A new class of antiarrhythmic agents” (J Med Chem, 1977)
